Assay results reported in ChEMBL document CHEMBL3414488, “When structure-affinity relationships meet structure-kinetics relationships: 3-((Inden-1-yl)amino)-1-isopropyl-cyclopentane-1-carboxamides as CCR2 antagonists” (Eur J Med Chem, 2015).
The source made the active and inactive calls. The calls are words filed in the database; no cut-off is given here.

Assays:
[1] = biological target: T1, C-C chemokine receptor type 2 (Homo sapiens, UniProt P41597); experiment: Displacement of 0.1 nM [125I]CCL2 from human CCR2 expressing human U2OS cell membrane by scintillation spectrometry; format: cell membranes
Method in brief: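 U2OS–CCR2 membranes (15 μg) incubated 150 min at 37 °C with 0.1 nM 125I-CCL2 with or without competitor. Ki derived from IC50 by Cheng–Prusoff. Mean ± S.E.M. of at least 3 experiments in duplicate.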
Target sequence in this assay (P41597 whole entry): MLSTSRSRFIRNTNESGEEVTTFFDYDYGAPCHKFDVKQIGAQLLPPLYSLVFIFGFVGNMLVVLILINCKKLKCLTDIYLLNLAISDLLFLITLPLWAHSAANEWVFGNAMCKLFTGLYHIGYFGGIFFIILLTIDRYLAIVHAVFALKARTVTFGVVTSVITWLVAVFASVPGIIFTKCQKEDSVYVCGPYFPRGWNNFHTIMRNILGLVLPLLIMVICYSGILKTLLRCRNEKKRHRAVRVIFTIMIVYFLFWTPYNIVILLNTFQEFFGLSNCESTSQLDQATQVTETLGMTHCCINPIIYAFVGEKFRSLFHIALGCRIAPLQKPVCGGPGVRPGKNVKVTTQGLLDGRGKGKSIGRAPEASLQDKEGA

[2] = biological target: T1, C-C chemokine receptor type 2; experiment: Displacement of [3H]INCB3344 from human CCR2 receptor expressed in human U2OS cell membrane assessed as kinetic rate index at Ki by dual-point competition association assay relative to control; format: cell membranes
Method in brief: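 U2OS–CCR2 membranes (10 μg) incubated with 1.8 nM [3H]INCB3344 at 25 °C for 50 min (t1) or 240 min (t2). Unlabeled ligand was present at 1-fold its Ki from 125I-CCL2 displacement. KRI = specific binding at t1 divided by specific binding at t2.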
Target sequence in this assay (P41597 whole entry, looked up): as the sequence (P41597 whole entry) above

[3] = Residence time of the compound
[4] = biological target: T1, C-C chemokine receptor type 2; experiment: Displacement of 0.1 nM [125I]CCL2 from human CCR2 expressing human U2OS cell membrane by scintillation spectrometry
Target sequence in this assay (P41597 whole entry, looked up): as the sequence (P41597 whole entry) above

[5] = biological target: T1, C-C chemokine receptor type 2; experiment: Antagonist activity at human CCR2 expressing human U2OS cells assessed as inhibition of CCL2-induced G protein activation at 10 uM by [35S]GTPgammaS binding/scintillation spectrometry assay; format: functional, cell-based
Method in brief: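 Membranes (10 μg) in 50 mM Tris-HCl pH 7.4, 5 mM MgCl2, 100 mM NaCl, 1 mM EDTA, 0.05% BSA, 10 μM GDP, 10 μg saponin; 30 min preincubation with 10 μM antagonist at 25 °C, then 10 nM CCL2 for 30 min, then 0.3 nM [35S]GTPγS for 90 min. Stopped with ice-cold buffer, GF/B filtration, scintillation counting.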
Target sequence in this assay (P41597 whole entry, looked up): as the sequence (P41597 whole entry) above

SMILES	Ki [1]	Ratio [2]	Residence time [3]	inhibition [4]	inhibition [5]	Kd [1]
CC(C)[C@]1(C(=O)N2CCc3ccc(C(F)(F)F)cc3C2)CC[C@@H](NC2CCc3c(C#N)cccc32)C1 (stereo not given in full)	15 nM	0.6	–	–	–	–
CC(C)[C@]1(C(=O)N2CCc3ccc(C(F)(F)F)cc3C2)CC[C@@H](NC2CCc3cc(F)ccc32)C1 (stereo not given in full)	4.9 nM	0.9	55 min	–	–	–
CC(C)[C@]1(C(=O)NCc2cc(C(F)(F)F)cc(C(F)(F)F)c2)CC[C@@H](NC2CCc3ccccc32)C1 (stereo not given in full)	–	0.8	9.1 min	–	–	–
CCOc1cncc(-c2ccc3c(c2)CCC3N[C@@H]2CC[C@@](C(=O)N3CCc4ccc(C(F)(F)F)cc4C3)(C(C)C)C2)c1 (stereo not given in full)	10 nM	0.5	–	–	–	–
CC(C)[C@]1(C(=O)N2CCc3ccc(C(F)(F)F)cc3C2)CC[C@@H](NC2CCc3cc(-c4ccccc4)ccc32)C1 (stereo not given in full)	–	–	–	28%	–	–
CC(C)[C@]1(C(=O)N2CCc3ccc(C(F)(F)F)cc3C2)CC[C@@H](N[C@@H]2CCc3cc(Br)ccc32)C1	2.4 nM	1.7	714 min	–	Active	–
COc1cc(-c2ccc3c(c2)CCC3N[C@@H]2CC[C@@](C(=O)N3CCc4ccc(C(F)(F)F)cc4C3)(C(C)C)C2)c(F)cn1 (stereo not given in full)	12 nM	0.8	–	–	–	–
COc1ccc(-c2ccc3c(c2)CCC3N[C@@H]2CC[C@@](C(=O)N3CCc4ccc(C(F)(F)F)cc4C3)(C(C)C)C2)cc1 (stereo not given in full)	75 nM	0.9	–	–	–	–
CC(C)[C@]1(C(=O)N2CCc3ccc(C(F)(F)F)cc3C2)CC[C@@H](NC2CCc3ccc(Cl)cc32)C1 (stereo not given in full)	7.9 nM	0.6	–	–	–	–
CC(C)[C@]1(C(=O)N2CCc3ccc(C(F)(F)F)cc3C2)CC[C@@H](N[C@H]2C[C@H](C)c3cc(Br)ccc32)C1	4.6 nM	1.2	208 min	–	Active	–
CC(C)[C@]1(C(=O)N2CCc3ccc(C(F)(F)F)cc3C2)CC[C@@H](N[C@H]2CCc3cc(Br)ccc32)C1	24 nM	0.8	15 min	–	Active	–
CC(C)[C@]1(C(=O)N2CCc3ccc(C(F)(F)F)cc3C2)CC[C@@H](N[C@H]2C[C@@H](C)c3cc(Br)ccc32)C1	1.7 nM	1.4	588 min	–	Active	–
CC(C)[C@]1(C(=O)N2CCN(c3cc(C(F)(F)F)ccn3)CC2)CC[C@@H](NC2CCc3ccccc32)C1 (stereo not given in full)	15 nM	0.5	8.3 min	–	–	–
CC(C)[C@]1(C(=O)N2CCc3ccc(C(F)(F)F)cc3C2)CC[C@@H](N[C@@H]2C[C@H](C)c3cc(Br)ccc32)C1	137 nM	–	–	–	–	–
Cc1cccc2c1CCC2N[C@@H]1CC[C@@](C(=O)N2CCc3ccc(C(F)(F)F)cc3C2)(C(C)C)C1 (stereo not given in full)	31 nM	0.7	–	–	–	–
CC1CC(N[C@@H]2CC[C@@](C(=O)N3CCc4ccc(C(F)(F)F)cc4C3)(C(C)C)C2)c2ccc(Br)cc21 (stereo not given in full)	2 nM	1.3	345 min	–	–	–
CC(C)[C@]1(C(=O)N2CCc3ccc(C(F)(F)F)cc3C2)CC[C@@H](NC2CCc3cc(-c4ccc(C#N)cc4)ccc32)C1 (stereo not given in full)	11 nM	0.9	–	–	–	–
CCC1CC(N[C@@H]2CC[C@@](C(=O)N3CCc4ccc(C(F)(F)F)cc4C3)(C(C)C)C2)c2cc(OC)c(Br)cc21 (stereo not given in full)	83 nM	1.3	179 min	–	–	–
CC1CC(N[C@@H]2CC[C@@](C(=O)N3CCc4ccc(C(F)(F)F)cc4C3)(C(C)C)C2)c2ccccc21 (stereo not given in full)	3.4 nM	0.7	–	–	–	–
CC(C)[C@]1(C(=O)N2CCc3ccc(C(F)(F)F)cc3C2)CC[C@@H](N[C@@H]2C[C@@H](C)c3cc(Br)ccc32)C1	199 nM	–	–	–	–	–
COc1cc2c(cc1Br)C(C)CC2N[C@@H]1CC[C@@](C(=O)N2CCc3ccc(C(F)(F)F)cc3C2)(C(C)C)C1 (stereo not given in full)	13 nM	1.5	238 min	–	–	–

SMILES	Ki [1]	Ratio [2]	Residence time [3]	inhibition [4]	inhibition [5]	Kd [1]
Cc1ccc2c(c1)C(N[C@@H]1CC[C@@](C(=O)N3CCc4ccc(C(F)(F)F)cc4C3)(C(C)C)C1)CC2 (stereo not given in full)	23 nM	0.6	–	–	–	–
CC(C)[C@]1(C(=O)N2CCc3ccc(C(F)(F)F)cc3C2)CC[C@@H](NC2CCc3cc(C(F)(F)F)ccc32)C1 (stereo not given in full)	13 nM	1.4	667 min	–	Active	–
Cc1cccc(-c2ccc3c(c2)CCC3N[C@@H]2CC[C@@](C(=O)N3CCc4ccc(C(F)(F)F)cc4C3)(C(C)C)C2)c1 (stereo not given in full)	–	–	–	24%	–	–
CC(C)[C@]1(C(=O)N2CCc3ccc(C(F)(F)F)cc3C2)CC[C@@H](NC2CCc3c(O)cccc32)C1 (stereo not given in full)	21 nM	0.7	–	–	–	–
CC(C)[C@]1(C(=O)N2CCc3ccc(C(F)(F)F)cc3C2)CC[C@@H](NC2CCc3cc(-c4cccnc4)ccc32)C1 (stereo not given in full)	10 nM	0.7	–	–	–	–
COc1cc2c(cc1OC)C(N[C@@H]1CC[C@@](C(=O)N3CCc4ccc(C(F)(F)F)cc4C3)(C(C)C)C1)CC2 (stereo not given in full)	1.2 nM	1	63 min	–	–	–
CC(C)[C@]1(C(=O)N2CCc3ccc(C(F)(F)F)cc3C2)CC[C@@H](NC2CCc3ccccc32)C1 (stereo not given in full)	2.2 nM	1	21 min	–	–	–
COc1cc(-c2ccc3c(c2)CCC3N[C@@H]2CC[C@@](C(=O)N3CCc4ccc(C(F)(F)F)cc4C3)(C(C)C)C2)ccn1 (stereo not given in full)	23 nM	0.6	–	–	–	–
CC(C)[C@]1(C(=O)N2CCc3ccc(C(F)(F)F)cc3C2)CC[C@@H](NC2CCc3c(N)cccc32)C1 (stereo not given in full)	4.6 nM	0.7	–	–	–	–
CO[C@@H]1COCC[C@@H]1N[C@@H]1CC[C@@](C(=O)N2CCc3ncc(C(F)(F)F)cc3C2)(C(C)C)C1 [MK-0812]	0.55 nM	–	92 min	–	–	0.48 nM
CC(C)[C@]1(C(=O)N2CCc3ccc(C(F)(F)F)cc3C2)CC[C@@H](NC2CCc3cc(Cl)ccc32)C1 (stereo not given in full)	1.6 nM	1.2	100 min	–	–	–
COc1cccc(-c2ccc3c(c2)CCC3N[C@@H]2CC[C@@](C(=O)N3CCc4ccc(C(F)(F)F)cc4C3)(C(C)C)C2)c1 (stereo not given in full)	39 nM	0.8	–	–	–	–
COc1cc2c(cc1Br)CCC2N[C@@H]1CC[C@@](C(=O)N2CCc3ccc(C(F)(F)F)cc3C2)(C(C)C)C1 (stereo not given in full)	4.5 nM	1.3	323 min	–	–	–
CC(C)[C@]1(C(=O)N2CCc3ccc(C(F)(F)F)cc3C2)CC[C@@H](NC2CCc3cc(I)ccc32)C1 (stereo not given in full)	4.4 nM	1.3	103 min	–	–	–
COc1cncc(-c2ccc3c(c2)CCC3N[C@@H]2CC[C@@](C(=O)N3CCc4ccc(C(F)(F)F)cc4C3)(C(C)C)C2)c1 (stereo not given in full)	41 nM	0.8	–	–	–	–
COc1ccccc1-c1ccc2c(c1)CCC2N[C@@H]1CC[C@@](C(=O)N2CCc3ccc(C(F)(F)F)cc3C2)(C(C)C)C1 (stereo not given in full)	–	–	–	2%	–	–
CC(C)[C@]1(C(=O)N2CCc3ccc(C(F)(F)F)cc3C2)CC[C@@H](NC2CCc3cc(Br)ccc32)C1 (stereo not given in full)	2.3 nM	1.3	213 min	–	–	–
CC(C)[C@]1(C(=O)N2CCc3ccc(C(F)(F)F)cc3C2)CC[C@@H](NC2CCc3ccc(C#N)cc32)C1 (stereo not given in full)	13 nM	0.6	–	–	–	–
COc1ccc(OC)c2c1CCC2N[C@@H]1CC[C@@](C(=O)N2CCc3ccc(C(F)(F)F)cc3C2)(C(C)C)C1 (stereo not given in full)	49 nM	0.8	–	–	–	–
CC(C)[C@]1(C(=O)N2CCc3ccc(C(F)(F)F)cc3C2)CC[C@@H](NC2CCc3cc(-c4cccc(C#N)c4)ccc32)C1 (stereo not given in full)	55 nM	0.7	–	–	–	–
Cc1ccccc1-c1ccc2c(c1)CCC2N[C@@H]1CC[C@@](C(=O)N2CCc3ccc(C(F)(F)F)cc3C2)(C(C)C)C1 (stereo not given in full)	–	–	–	46%	–	–
